In ChEMBL document CHEMBL1153166, “Synthesis and anticancer activities of ageladine A and structural analogs” (Bioorg Med Chem Lett, 2010):
The source made the active and inactive calls. The calls are words filed in the database; no cut-off is given here.

Experiments:
U-266 [1] = assay: Cytotoxicity against human U266 cells assessed as reduction of cell viability at 1 uM after 48 hrs by MTS assay; type: functional, cell-based
In short: (§1)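 Multiple myeloma cells were exposed to compound at a single concentration for 48 h, alongside a DMSO vehicle control. Viability was then read by MTS assay. Each value is the mean of three determinations, deviating <10% from the mean.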

RPMI-8226 [2] = assay: Cytotoxicity against human RPMI8226 cells assessed as reduction of cell viability at 10 uM after 48 hrs by MTS assay; type: functional, cell-based; in short: as §1
DU-145 = assay: Cytotoxicity against human DU145 cells assessed as reduction of cell viability after 48 hrs by MTS assay; type: functional, cell-based; details: for IC50: DU-145, 48 h
In short: (§2)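 IC50 from cell viability read by MTS assay run to the manufacturer's protocol, after 48 h exposure to compound. Each value is the mean of three determinations, deviating <10% from the mean.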

RPMI-8226 [3] = assay: Cytotoxicity against human RPMI8226 cells assessed as reduction of cell viability at 1 uM after 48 hrs by MTS assay; type: functional, cell-based; in short: as §1
U-266 [4] = assay: Cytotoxicity against human U266 cells assessed as reduction of cell viability at 10 uM after 48 hrs by MTS assay; type: functional, cell-based; in short: as §1
MDA-MB-435 = assay: Cytotoxicity against human MDA-MB-435 cells assessed as reduction of cell viability after 48 hrs by MTS assay; type: functional, cell-based; details: MDA-MB-435, 48 h; in short: as §2
KMS-11 [5] = assay: Cytotoxicity against human KMS11 cells assessed as reduction of cell viability at 10 uM after 48 hrs by MTS assay; type: functional, cell-based; in short: as §1
[6] = molecular target: T1, 72 kDa type IV collagenase (Homo sapiens, UniProt P08253); assay: Inhibition of MMP2 at 5 uM
Target sequence in this assay (P08253 110-660 limits assumed): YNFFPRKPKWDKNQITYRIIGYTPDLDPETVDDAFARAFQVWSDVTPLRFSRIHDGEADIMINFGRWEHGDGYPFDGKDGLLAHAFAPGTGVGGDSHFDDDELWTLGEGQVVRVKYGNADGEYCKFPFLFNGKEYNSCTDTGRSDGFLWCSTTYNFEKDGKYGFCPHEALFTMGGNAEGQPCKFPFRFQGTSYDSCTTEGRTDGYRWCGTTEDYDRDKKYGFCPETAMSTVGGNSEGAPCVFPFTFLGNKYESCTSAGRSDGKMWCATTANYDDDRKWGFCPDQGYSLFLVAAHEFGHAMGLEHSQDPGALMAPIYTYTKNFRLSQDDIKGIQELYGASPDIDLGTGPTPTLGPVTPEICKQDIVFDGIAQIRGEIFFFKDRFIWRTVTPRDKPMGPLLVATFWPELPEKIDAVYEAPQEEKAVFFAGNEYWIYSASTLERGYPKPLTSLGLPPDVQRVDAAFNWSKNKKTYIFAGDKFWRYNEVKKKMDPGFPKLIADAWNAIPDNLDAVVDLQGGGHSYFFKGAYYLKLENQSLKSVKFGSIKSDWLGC

[7] = molecular target: T1, 72 kDa type IV collagenase; assay: Inhibition of MMP2 at 50 uM
Target sequence in this assay (P08253 110-660 limits assumed): as above

A2058 = assay: Cytotoxicity against human A2058 cells assessed as reduction of cell viability after 48 hrs by MTS assay; type: functional, cell-based; details: A2058, 48 h; in short: as §2
KMS-11 [8] = assay: Cytotoxicity against human KMS11 cells assessed as reduction of cell viability at 1 uM after 48 hrs by MTS assay; type: functional, cell-based; in short: as §1
[9] = molecular target: T1, 72 kDa type IV collagenase; assay: Inhibition of MMP2
Target sequence in this assay (P08253 whole entry): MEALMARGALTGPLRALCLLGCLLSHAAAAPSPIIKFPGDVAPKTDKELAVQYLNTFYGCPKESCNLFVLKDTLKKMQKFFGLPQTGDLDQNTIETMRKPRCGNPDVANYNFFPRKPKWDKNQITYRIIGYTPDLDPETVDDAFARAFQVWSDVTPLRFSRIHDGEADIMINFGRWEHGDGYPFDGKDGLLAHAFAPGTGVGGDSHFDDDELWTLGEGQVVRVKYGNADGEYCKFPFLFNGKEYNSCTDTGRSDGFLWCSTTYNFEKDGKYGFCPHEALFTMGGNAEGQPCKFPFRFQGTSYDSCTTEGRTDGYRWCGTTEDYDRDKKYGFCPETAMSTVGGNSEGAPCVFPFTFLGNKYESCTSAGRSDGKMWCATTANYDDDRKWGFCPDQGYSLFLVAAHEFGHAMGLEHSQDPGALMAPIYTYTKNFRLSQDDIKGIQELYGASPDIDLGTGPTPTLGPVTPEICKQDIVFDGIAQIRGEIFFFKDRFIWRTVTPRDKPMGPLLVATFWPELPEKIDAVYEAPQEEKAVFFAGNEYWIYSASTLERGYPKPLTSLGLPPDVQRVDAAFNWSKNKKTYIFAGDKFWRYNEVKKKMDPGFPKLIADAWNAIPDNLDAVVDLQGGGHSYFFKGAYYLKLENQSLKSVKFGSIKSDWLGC

| SMILES | inhibition [6] [%] | inhibition [7] [%] | IC50 [9] [µM] | Activity (U-266 [1]) | Activity (RPMI-8226 [2]) | Activity (DU-145) | IC50 (DU-145) [µM] | Activity (RPMI-8226 [3]) | Activity (U-266 [4]) | IC50 (MDA-MB-435) [µM] | Activity (KMS-11 [5]) | IC50 (A2058) [µM] | Activity (KMS-11 [8]) |
| --- | --- | --- | --- | --- | --- | --- | --- | --- | --- | --- | --- | --- | --- |
| Nc1nc2c(-c3cc(Br)c(Br)[nH]3)nccc2[nH]1 [AGELADINE A] | – | – | 1.7 | – | – | – | – | – | – | – | – | – | – |
| CC(C)c1nccc2nc(N)[nH]c12 | 25 | 17 | – | – | – | – | – | – | – | – | – | – | – |
| CC(C)Cc1nccc2nc(N)[nH]c12 | 31 | 22 | – | – | – | – | – | – | – | – | – | – | – |
| Nc1nc2ccnc(-c3c[nH]c4ccccc34)c2[nH]1 | 25 | 26 | – | – | – | – | – | – | – | – | – | – | – |
| Nc1nc2ccnc(-c3cccc4ccccc34)c2[nH]1 | 20 | – | – | – | – | – | – | – | – | – | – | – | – |
| Nc1nc2ccnc(C3CCCCC3)c2[nH]1 | 9 | 40 | – | – | – | – | – | – | – | – | – | – | – |

More lines, main results first:

| inhibition [6] [%] | inhibition [7] [%] | IC50 [9] [µM] | SMILES | Activity (U-266 [1]) | Activity (RPMI-8226 [2]) | Activity (DU-145) | IC50 (DU-145) [µM] | Activity (RPMI-8226 [3]) | Activity (U-266 [4]) | IC50 (MDA-MB-435) [µM] | Activity (KMS-11 [5]) | IC50 (A2058) [µM] | Activity (KMS-11 [8]) |
| --- | --- | --- | --- | --- | --- | --- | --- | --- | --- | --- | --- | --- | --- |
| 27 | 60 | – | CC(C)CC1=C2NC(N)=NC2C=CC=N1 (stereo not drawn) | Active | Active | Dose-dependent effect | 4.3 | Active | Active | 2.9 | Active | 4.1 | Active |
| 23 | 53 | – | NC1=NC2C=CC=NC(C3CCCCC3)=C2N1 (stereo not drawn) | Active | Active | Dose-dependent effect | 5 | Active | Active | 3.4 | Active | 4.5 | Active |
| 27 | 54 | – | NC1=NC2C=CC=NC(c3ccc(Cl)cc3)=C2N1 (stereo not drawn) | Active | Active | Dose-dependent effect | 6.2 | Active | Active | 3.6 | Active | 5.1 | Active |
| 28 | 52 | – | CC(C)C1=C2NC(N)=NC2C=CC=N1 (stereo not drawn) | Active | Active | Dose-dependent effect | 7.5 | Active | Active | 6.7 | Active | 9.5 | Active |
